The source made the active and inactive calls. The calls are words filed in the database; no cut-off is given here.
Experiments:
[1] = biological target: T1, Muscarinic acetylcholine receptor M4 (Homo sapiens) (UniProt P08173); experiment: (§1) Antagonist activity at human Gs/Gi/o-coupled CHRM4 expressed in CHOK1 cells assessed as inhibition in acetylcholine-induced beta-arrestin 2 recruitment at 20 uM incubated for 30 mins followed by acetylcholine addition and measured after 90 or 180 mins by pathhunter beta-arrestin assay relative to control; type: cell-based
T1 sequence (whole entry): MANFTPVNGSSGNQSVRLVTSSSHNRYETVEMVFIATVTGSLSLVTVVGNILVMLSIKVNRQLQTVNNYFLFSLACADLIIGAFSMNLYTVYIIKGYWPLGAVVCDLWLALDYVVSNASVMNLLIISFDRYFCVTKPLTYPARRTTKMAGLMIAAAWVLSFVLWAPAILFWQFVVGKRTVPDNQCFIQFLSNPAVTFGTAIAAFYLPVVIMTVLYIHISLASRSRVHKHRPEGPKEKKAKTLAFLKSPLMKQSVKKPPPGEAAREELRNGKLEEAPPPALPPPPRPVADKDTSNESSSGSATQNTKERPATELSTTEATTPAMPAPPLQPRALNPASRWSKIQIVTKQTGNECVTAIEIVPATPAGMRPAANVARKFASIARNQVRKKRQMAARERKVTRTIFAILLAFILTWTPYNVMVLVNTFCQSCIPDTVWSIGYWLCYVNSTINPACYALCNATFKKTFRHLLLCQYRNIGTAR
Method in brief: (§2)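 PathHunter beta-arrestin recruitment, antagonist mode, run at DiscoverX. Cells seeded and held at 37 °C, then preincubated with test sample for 30 min at 37 °C or room temperature (1% vehicle). Agonist then added at EC80 for 90 or 180 min. IC50 comes from concentration–response runs in the same format.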

[2] = biological target: Cannabinoid receptor 1 (Homo sapiens, UniProt P21554); experiment: Antagonist activity at human Gi/o-coupled CNR1 expressed in CHOK1 cells assessed as inhibition in CP55940-induced beta-arrestin 2 recruitment at 20 uM incubated for 30 mins followed by CP55940 addition and measured after 90 or 180 mins by pathhunter beta-arrestin assay relative to control; type: cell-based; method in brief: as §2
[3] = biological target: Cannabinoid receptor 2 (Homo sapiens, UniProt P34972); experiment: Antagonist activity at human Gi/o-coupled CNR2 expressed in CHOK1 cells assessed as inhibition in CP55940-induced beta-arrestin 2 recruitment at 20 uM incubated for 30 mins followed by CP55940 addition and measured after 90 or 180 mins by pathhunter beta-arrestin assay relative to control; type: cell-based; method in brief: as §2
[4] = biological target: C-X-C chemokine receptor type 4 (Homo sapiens) (UniProt P61073); experiment: Antagonist activity at human Gi/o-coupled CXCR4 expressed in mouse C2C12 cells assessed as inhibition in CXCL12-induced beta-arrestin 2 recruitment at 20 uM incubated for 30 mins followed by CXCL12 addition and measured after 90 or 180 mins by pathhunter beta-arrestin assay relative to control; type: cell-based; method in brief: as §2
[5] = biological target: D(2) dopamine receptor (Homo sapiens) (UniProt P14416); experiment: Antagonist activity at human Gi/o-coupled DRD2L expressed in CHOK1 cells assessed as inhibition in dopamine-induced beta-arrestin 2 recruitment at 20 uM incubated for 30 mins followed by dopamine addition and measured after 90 or 180 mins by pathhunter beta-arrestin assay relative to control; type: cell-based; method in brief: as §2
[6] = biological target: T2, Neuropeptide S receptor (Homo sapiens) (UniProt Q6W5P4); experiment: Antagonist activity at human Gq-coupled NPSR1b expressed in human U2OS cells assessed as inhibition in neuropeptide S-induced beta-arrestin 2 recruitment at 20 uM incubated for 30 mins followed by neuropeptide S addition and measured after 90 or 180 mins by pathhunter beta-arrestin assay relative to control; type: cell-based; method in brief: as §2
T2 sequence (whole entry): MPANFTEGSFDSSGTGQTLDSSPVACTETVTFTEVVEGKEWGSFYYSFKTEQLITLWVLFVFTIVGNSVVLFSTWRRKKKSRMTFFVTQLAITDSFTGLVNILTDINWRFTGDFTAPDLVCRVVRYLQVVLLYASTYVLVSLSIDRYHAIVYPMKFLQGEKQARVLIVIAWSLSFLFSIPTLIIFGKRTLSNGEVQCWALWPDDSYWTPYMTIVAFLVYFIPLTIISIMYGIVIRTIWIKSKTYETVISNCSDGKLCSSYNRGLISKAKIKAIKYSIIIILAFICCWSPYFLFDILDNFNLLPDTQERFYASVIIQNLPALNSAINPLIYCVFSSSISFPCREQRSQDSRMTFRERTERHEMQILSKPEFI

[7] = biological target: T3, Prolactin-releasing peptide receptor (Homo sapiens) (UniProt P49683); experiment: as §1, with “Gq-coupled PRLHR” for “Gs/Gi/o-coupled CHRM4”, “prolactin releasing peptide (1 to 31)-induced” for “acetylcholine-induced”, “prolactin releasing peptide (1 to 31)” for “acetylcholine”; type: cell-based; method in brief: as §2
T3 sequence (whole entry): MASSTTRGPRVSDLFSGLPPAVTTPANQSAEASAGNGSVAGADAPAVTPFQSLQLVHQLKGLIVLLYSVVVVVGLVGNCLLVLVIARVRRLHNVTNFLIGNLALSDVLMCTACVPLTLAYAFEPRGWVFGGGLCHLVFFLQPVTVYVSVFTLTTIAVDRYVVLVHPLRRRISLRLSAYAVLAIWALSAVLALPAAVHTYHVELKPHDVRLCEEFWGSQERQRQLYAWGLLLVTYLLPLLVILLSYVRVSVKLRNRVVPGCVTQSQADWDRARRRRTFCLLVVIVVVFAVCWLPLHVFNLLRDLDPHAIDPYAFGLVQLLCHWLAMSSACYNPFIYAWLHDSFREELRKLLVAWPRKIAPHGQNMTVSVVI

[8] = biological target: Prostacyclin receptor (Homo sapiens, UniProt P43119); experiment: Antagonist activity at human Gs-coupled PTGIR assessed as inhibition in beraprost-induced beta-arrestin 2 recruitment at 20 uM incubated for 30 mins followed by beraprost- addition and measured after 90 or 180 mins by pathhunter beta-arrestin assay relative to control; method in brief: as §2
[9] = Stability of compound in pH 2.0 HCl aqueous solution assessed as parent compound remaining at 0.025 mmol measured after 24 hrs; type: physicochemical; settings: read-out: Stability
Method in brief: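 Acid stability: compound held 24 h at 37 °C in acidic aqueous media at pH 2.0 or pH 4.88. Percent recovery of parent compound was measured.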

[10] = Toxicity in C57BL/6J mouse at 60 nmol, icv measured for 2 days by conditioned place preference test; settings: in vivo, icv_or_intrathecal, 48 h
[11] = biological target: Histamine H1 receptor (Homo sapiens) (UniProt P35367); settings: at 20 µM
[12] = tested on: Mus musculus; experiment: Suppression of drug-induced morphine-seeking behavior in C57BL/6J mouse assessed as reduction in stress-induced reinstatement of morphine-CPP at 60 nmol, icv administered 15 mins prior to testing by forced swim test

Sequence of C-X-C chemokine receptor type 4 (Homo sapiens) (P61073 whole entry): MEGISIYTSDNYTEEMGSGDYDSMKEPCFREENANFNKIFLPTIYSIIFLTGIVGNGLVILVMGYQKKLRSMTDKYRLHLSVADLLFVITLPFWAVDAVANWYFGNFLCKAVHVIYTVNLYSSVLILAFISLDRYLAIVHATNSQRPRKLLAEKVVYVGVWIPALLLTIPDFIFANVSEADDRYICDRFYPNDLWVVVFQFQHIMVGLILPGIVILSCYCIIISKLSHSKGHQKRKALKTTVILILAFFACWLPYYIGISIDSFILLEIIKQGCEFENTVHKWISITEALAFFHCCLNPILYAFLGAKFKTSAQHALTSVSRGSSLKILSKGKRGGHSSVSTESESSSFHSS
Sequence of D(2) dopamine receptor (Homo sapiens) (P14416 whole entry): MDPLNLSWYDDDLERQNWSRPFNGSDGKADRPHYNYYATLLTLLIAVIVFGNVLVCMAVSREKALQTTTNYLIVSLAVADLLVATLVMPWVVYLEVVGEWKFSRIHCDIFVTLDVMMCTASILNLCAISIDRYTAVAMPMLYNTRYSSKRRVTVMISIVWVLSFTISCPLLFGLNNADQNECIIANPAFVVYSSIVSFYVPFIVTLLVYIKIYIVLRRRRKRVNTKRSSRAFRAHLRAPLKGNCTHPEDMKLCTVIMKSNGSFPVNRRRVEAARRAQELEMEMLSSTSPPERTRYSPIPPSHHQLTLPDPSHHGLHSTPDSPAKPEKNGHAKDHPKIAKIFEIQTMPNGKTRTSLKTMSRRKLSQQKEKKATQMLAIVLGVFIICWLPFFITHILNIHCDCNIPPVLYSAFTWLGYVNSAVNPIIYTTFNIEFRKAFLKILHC
Sequence of Cannabinoid receptor 1 (P21554 whole entry): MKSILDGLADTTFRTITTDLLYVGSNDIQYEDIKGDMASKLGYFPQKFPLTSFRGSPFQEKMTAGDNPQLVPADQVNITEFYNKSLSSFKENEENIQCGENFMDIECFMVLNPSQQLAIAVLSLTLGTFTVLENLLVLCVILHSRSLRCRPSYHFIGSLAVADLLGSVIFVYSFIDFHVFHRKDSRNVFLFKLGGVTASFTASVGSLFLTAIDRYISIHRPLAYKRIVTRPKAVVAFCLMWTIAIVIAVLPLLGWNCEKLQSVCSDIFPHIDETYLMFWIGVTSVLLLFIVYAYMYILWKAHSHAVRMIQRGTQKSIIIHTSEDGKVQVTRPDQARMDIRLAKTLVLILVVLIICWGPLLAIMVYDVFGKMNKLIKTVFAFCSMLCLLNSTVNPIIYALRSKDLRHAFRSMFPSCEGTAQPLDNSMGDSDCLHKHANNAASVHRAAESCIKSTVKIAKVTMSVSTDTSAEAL
Sequence of Histamine H1 receptor (Homo sapiens) (P35367 whole entry): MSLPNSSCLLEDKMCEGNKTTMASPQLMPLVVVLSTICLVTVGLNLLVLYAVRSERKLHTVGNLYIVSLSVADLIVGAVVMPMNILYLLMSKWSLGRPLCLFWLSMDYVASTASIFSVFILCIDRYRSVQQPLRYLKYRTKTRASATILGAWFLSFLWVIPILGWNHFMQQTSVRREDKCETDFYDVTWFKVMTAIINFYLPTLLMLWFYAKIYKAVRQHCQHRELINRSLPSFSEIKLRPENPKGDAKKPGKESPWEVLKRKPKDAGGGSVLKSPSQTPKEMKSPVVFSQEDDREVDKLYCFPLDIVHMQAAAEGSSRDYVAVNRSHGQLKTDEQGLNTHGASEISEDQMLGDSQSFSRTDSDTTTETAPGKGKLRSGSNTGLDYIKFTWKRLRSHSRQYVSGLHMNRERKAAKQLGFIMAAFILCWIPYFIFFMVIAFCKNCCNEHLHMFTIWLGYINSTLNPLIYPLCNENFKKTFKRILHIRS
Sequence of Cannabinoid receptor 2 (P34972 whole entry): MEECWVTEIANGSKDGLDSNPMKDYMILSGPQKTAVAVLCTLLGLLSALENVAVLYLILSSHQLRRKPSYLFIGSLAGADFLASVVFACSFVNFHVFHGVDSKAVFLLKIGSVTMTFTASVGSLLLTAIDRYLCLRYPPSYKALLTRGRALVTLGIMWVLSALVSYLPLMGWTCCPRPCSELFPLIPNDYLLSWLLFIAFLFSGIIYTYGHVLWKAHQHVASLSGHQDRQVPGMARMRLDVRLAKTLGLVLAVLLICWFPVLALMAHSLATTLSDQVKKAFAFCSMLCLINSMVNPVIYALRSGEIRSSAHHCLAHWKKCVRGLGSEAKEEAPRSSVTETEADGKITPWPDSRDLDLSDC
Sequence of Prostacyclin receptor (P43119 whole entry): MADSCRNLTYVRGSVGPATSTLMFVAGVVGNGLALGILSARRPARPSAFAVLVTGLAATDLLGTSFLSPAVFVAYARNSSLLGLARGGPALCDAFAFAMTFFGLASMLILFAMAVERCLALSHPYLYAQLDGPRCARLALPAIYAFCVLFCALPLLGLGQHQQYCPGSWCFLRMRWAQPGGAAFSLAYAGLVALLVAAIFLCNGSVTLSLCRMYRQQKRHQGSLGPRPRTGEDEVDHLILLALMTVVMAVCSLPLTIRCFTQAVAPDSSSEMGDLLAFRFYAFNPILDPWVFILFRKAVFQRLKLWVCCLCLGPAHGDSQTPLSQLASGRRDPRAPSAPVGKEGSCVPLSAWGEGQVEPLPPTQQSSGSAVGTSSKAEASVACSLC

inhibition [1]: 75% | inhibition [2]: 48% | inhibition [3]: 60% | inhibition [4]: 34% | inhibition [5]: 15% | inhibition [6]: 30% | inhibition [7]: 59% | inhibition [8]: 75% | remaining at 24 h, 0.025 mmol [9]: 92.1% | inhibition [11]: 17%
Compound: CC[C@@]12CCCN3CCc4c([nH]c5ccccc45)[C@]31N(Cc1cn(Cc3ccccc3)nn1)C(=O)C2
Activity [10]: Non-Toxic | Activity [12]: Active
